Data taken from ChEMBL document CHEMBL1799991, “Discovery of a novel class of 2-aminopyrimidines as CDK1 and CDK2 inhibitors” (Bioorg Med Chem Lett, 2011).
pIC50: −log10 of the molar value.

Legend:
[1] = biological target: Cyclin-dependent kinase 1 (Homo sapiens, UniProt P06493); experiment: Inhibition of CDK1 in presence of 100 uM ATP
[2] = biological target: Cyclin-dependent kinase 2 (Homo sapiens, UniProt P24941); experiment: Inhibition of CDK2 in presence of 100 uM ATP
A549 = experiment: Cytotoxicity against human A549 cells after 48 hrs; format: functional; conditions: A549, 48 h
How it was run: (§1)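 Exponentially growing cells exposed to test compounds at various concentrations for 48 h, then cell numbers counted; GI50 taken as the concentration giving 50% growth inhibition. Values are means of three experiments.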

EJ = experiment: Cytotoxicity against human EJ cells after 48 hrs; format: functional; how it was run: as §1
HCT-116 = experiment: Cytotoxicity against human HCT116 cells after 48 hrs; format: functional; conditions: HCT-116, 48 h; how it was run: as §1

Cyclin-dependent kinase 1, sequence (P06493 whole entry): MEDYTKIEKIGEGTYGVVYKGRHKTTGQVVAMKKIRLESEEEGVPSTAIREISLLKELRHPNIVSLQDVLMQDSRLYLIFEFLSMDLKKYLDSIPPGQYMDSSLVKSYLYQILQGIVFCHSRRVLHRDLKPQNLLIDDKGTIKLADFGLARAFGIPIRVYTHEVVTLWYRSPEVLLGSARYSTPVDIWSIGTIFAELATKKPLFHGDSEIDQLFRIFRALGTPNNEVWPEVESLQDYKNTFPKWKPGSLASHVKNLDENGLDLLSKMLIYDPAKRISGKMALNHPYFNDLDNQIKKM

pIC50 [1] | pIC50 [2] | Structure (SMILES) | GI50 (A549) [nM] | GI50 (EJ) [nM] | GI50 (HCT-116) [nM]
< 5.00 | < 5.00 | Nc1nccc(-c2cc(N3CCCCC3)ccc2O)n1 |  |  | 
5.65 | 6.10 | Nc1nccc(-c2cc(N3CCOCC3)ccc2O)n1 |  |  | 
5.12 | 5.40 | Nc1nccc(-c2cc(N3CCS(=O)(=O)CC3)ccc2O)n1 |  |  | 
< 5.00 | < 5.00 | Nc1nccc(-c2cc(N3CCC(=O)CC3)ccc2O)n1 |  |  | 
5.00 | 5.42 | Nc1nccc(-c2cc(N3CCC(O)CC3)ccc2O)n1 |  |  | 
5.52 | 5.68 | Nc1nccc(-c2cc(N3CCC(O)C3)ccc2O)n1 (stereo not drawn) |  |  | 
7.82 | 7.68 | Nc1nccc(-c2cc(N3C[C@H](O)[C@@H](O)C3)ccc2O)n1 | 5500 | 4000 | 2500
7.70 | 7.38 | Cc1cc(-c2cc(N3C[C@H](O)[C@@H](O)C3)ccc2O)nc(N)n1 | 2000 | 900 | 400
7.51 | 7.30 | CCc1cc(-c2cc(N3C[C@H](O)[C@@H](O)C3)ccc2O)nc(N)n1 | 3000 | 1500 | 1000
7.03 |  | CC(C)c1cc(-c2cc(N3C[C@H](O)[C@@H](O)C3)ccc2O)nc(N)n1 | 1800 | 1500 | 900
6.59 | 6.35 | CCCCCCc1cc(-c2cc(N3C[C@H](O)[C@@H](O)C3)ccc2O)nc(N)n1 | 700 | 800 | 500
< 5.00 | < 5.00 | Nc1nc(-c2cc(N3C[C@H](O)[C@@H](O)C3)ccc2O)cc(C2CC2)n1 |  |  | 
7.64 | 7.38 | Nc1nc(-c2cc(N3C[C@H](O)[C@@H](O)C3)ccc2O)cc(C2CCCC2)n1 | 2000 | 900 | 400
7.35 | 7.28 | Nc1nc(-c2cc(N3C[C@H](O)[C@@H](O)C3)ccc2O)cc(C2CCCCC2)n1 | 1200 | 1200 | 800
7.51 | 7.05 | Nc1nc(-c2cc(N3C[C@H](O)[C@@H](O)C3)ccc2O)cc(C2CCCCCC2)n1 | 600 | 700 | 300
6.66 | 6.44 | Nc1nc(-c2cc(N3C[C@H](O)[C@@H](O)C3)ccc2O)cc(C2CCCNC2)n1 (stereo partly drawn) | > 10000 | > 10000 | > 10000
6.47 | 6.70 | Nc1nc(-c2cc(N3C[C@H](O)[C@@H](O)C3)ccc2O)cc(C2CCNCC2)n1 |  |  | > 10000
6.55 | 6.60 | CN(C)c1cc(-c2cc(N3C[C@H](O)[C@@H](O)C3)ccc2O)nc(N)n1 |  |  | > 10000
6.00 | 6.03 | Nc1nc(-c2cc(N3C[C@H](O)[C@@H](O)C3)ccc2O)cc(N2CCOCC2)n1 |  |  | > 10000
6.38 | 6.52 | CN1CCN(c2cc(-c3cc(N4C[C@H](O)[C@@H](O)C4)ccc3O)nc(N)n2)CC1 |  |  | > 10000
6.10 | 6.35 | Nc1nc(NCCN2CCOCC2)cc(-c2cc(N3C[C@H](O)[C@@H](O)C3)ccc2O)n1 |  |  | > 10000
7.72 | 7.82 | Nc1nc(NC2CCCC2)cc(-c2cc(N3C[C@H](O)[C@@H](O)C3)ccc2O)n1 | 7000 | 4500 | 3000
7.70 | 7.22 | Nc1nc(NC2CCCCC2)cc(-c2cc(N3C[C@H](O)[C@@H](O)C3)ccc2O)n1 | 1500 | 2000 | 900
